One may read the inhibition as the relative decrease from the control value, in per cent. For orientation: IC50 means the concentration that gives 50% inhibition. What is called EC50 is the concentration at which the effect is half-maximal.

The record followed here is ChEMBL document CHEMBL1158492, “Triazole inhibitors of Cryptosporidium parvum inosine 5'-monophosphate dehydrogenase” (J Med Chem, 2009).

Assay [1] concerns the target T1, Inosine-5'-monophosphate dehydrogenase 2 (Homo sapiens, UniProt P12268). The experiment in a line: Inhibition of human recombinant IMPDH2 expressed in Escherichia coli guaB assessed as NADH production at 5 uM by fluorescence assay.
The target in assay [2] is T2, Inosine-5'-monophosphate dehydrogenase (Cryptosporidium parvum, UniProt Q8T6T2).
T2 sequence (Q8T6T2 whole entry): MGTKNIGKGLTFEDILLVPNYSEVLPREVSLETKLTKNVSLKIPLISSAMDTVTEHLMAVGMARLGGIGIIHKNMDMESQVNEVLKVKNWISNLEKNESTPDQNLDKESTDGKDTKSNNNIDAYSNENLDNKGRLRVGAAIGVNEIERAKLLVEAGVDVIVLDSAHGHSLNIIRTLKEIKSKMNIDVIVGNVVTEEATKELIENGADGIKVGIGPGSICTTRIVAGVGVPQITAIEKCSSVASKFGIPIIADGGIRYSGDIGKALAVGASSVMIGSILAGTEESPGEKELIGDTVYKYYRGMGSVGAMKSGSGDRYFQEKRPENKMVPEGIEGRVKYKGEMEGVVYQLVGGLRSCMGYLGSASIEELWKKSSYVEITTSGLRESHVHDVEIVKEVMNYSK
The experiment in a line: Inhibition of Cryptosporidium parvum recombinant IMPDH expressed in Escherichia coli TX685 assessed as NADH production by fluorescence assay in absence of 0.05% fatty acid free bovine serum albumin. In short, it runs like this:
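Enzyme (10 nM) pre-incubated with inhibitor 5 min at room temperature before adding substrates (150 μM IMP, 300 μM NAD). Inhibitor range 25 pM–5 μM. NADH read by fluorescence. Initial velocities averaged over quadruplicates. IC50 from vi/vo, mean ± SD of three independent determinations.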

The target of assay [3] is T2, Inosine-5'-monophosphate dehydrogenase. Kind of assay: Inhibition of Cryptosporidium parvum recombinant IMPDH expressed in Escherichia coli TX685 assessed as NADH production by fluorescence assay in presence of 0.05% fatty acid free bovine serum albumin. In short, it runs like this: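 Same IMP→XMP fluorescence (NADH) assay, with 0.05% fatty acid free BSA added. Conditions: 10 nM enzyme, 5 min room-temperature pre-incubation with inhibitor, then 150 μM IMP and 300 μM NAD. IC50 from three independent experiments, mean ± SD.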

Assay [4] has as its target T3, Inosine-5'-monophosphate dehydrogenase (Cryptosporidium parvum) (UniProt Q8T6T2).
T3 sequence (whole entry): T2 sequence (Q8T6T2 whole entry)
Kind of assay: Ratio of campaign IC50 to compound IC50 for Cryptosporidium parvum recombinant IMPDH expressed in Escherichia coli TX685 in absence of 0.05% fatty acid free bovine serum albumin.

Assay [5] has as its target T2, Inosine-5'-monophosphate dehydrogenase. The experiment in a line: Inhibition of Cryptosporidium parvum recombinant IMPDH expressed in Escherichia coli guaB assessed as NADH production by fluorescence assay. A digest of the protocol:
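E. coli-expressed CpIMPDH at 10 nM, preincubated with inhibitor (25 pM - 5 μM) for 5 min at room temperature before adding 150 μM IMP and 300 μM NAD. NADH read by fluorescence from initial velocities, in quadruplicate. IC50 ± SD from three independent runs, some also with 0.05% fatty-acid-free BSA.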

Assay [6] concerns the target T1, Inosine-5'-monophosphate dehydrogenase 2. The experiment in a line: Inhibition of human recombinant IMPDH2 expressed in Escherichia coli guaB assessed as NADH production by fluorescence assay.

As to `CC(Oc1cccc2ccccc12)C(=O)Nc1ccc(Cl)cc1` (configuration not stated), in assay [1], the inhibition was less than 10%. Besides, the figures for the IC50 in assay [2] and in assay [3] were 1060 nM and 1640 nM, respectively. The Ratio IC50 in assay [4] worked out at 3.
Take `CC(Oc1ccnc2ccccc12)c1cn(-c2ccc(C#N)cc2)nn1` (configuration not stated): the inhibition in assay [1] is less than 10%. The IC50 was determined as 140 nM in assay [2] and 340 nM in assay [3].
Regarding `C[C@@H](Oc1cc[n+]([O-])c2ccccc12)c1cn(-c2ccc(Cl)cc2)nn1`, the inhibition in assay [1] was less than 10%. The results for the IC50 in assay [2] and in assay [3] were 13 nM and 50 nM, respectively.
As for `CC(C)C(Oc1cccc2ccccc12)c1cn(-c2ccc(Cl)cc2)nn1` (configuration not stated), the inhibition in assay [1] is less than 10%. Also, the IC50 in assay [2] was more than 5000 nM.
Turning to `CC(C)C(Oc1cccc2ccccc12)C(=O)Nc1ccc(Cl)cc1` (configuration not stated), in assay [1], the inhibition is less than 10%. Also, the IC50 worked out at 710 nM in assay [2] and 830 nM in assay [3].
Take `O=C(Nc1ccc(Cl)cc1)C(Oc1cccc2ccccc12)C1CC1` (configuration not stated): the inhibition in assay [1] is less than 10%. Also, the IC50 in assay [2] is more than 5000 nM.
As to `CC(Oc1ccccc1)C(=O)Nc1ccc(Cl)cc1` (configuration not stated), the IC50 in assay [2] is 3300 nM; in assay [6], more than 50 µM. Moreover, the EC50 in assay [5] came to 3.3 µM.
For `C[C@@H](Oc1ccnc2ccccc12)c1cn(-c2ccc(Cl)c(Cl)c2)nn1`, in assay [1], the inhibition was less than 10%. In addition, the IC50 in assay [2] amounted to 9 nM; in assay [3], 650 nM.
Regarding `CC(Oc1cc[n+]([O-])c2ccccc12)c1cn(-c2ccc(Cl)c(Cl)c2)nn1` (configuration not stated), in assay [1], the inhibition is less than 10%. Further, the IC50 stood at 18 nM in assay [2] and 42 nM in assay [3].
Turning to `C[C@@H](Oc1cccc2c1ccc[n+]2[O-])c1cn(-c2ccc(Cl)cc2)nn1`, the inhibition in assay [1] is less than 10%. The IC50 amounted to 24 nM in assay [2] and 52 nM in assay [3].
`Clc1ccc(-n2cc(COc3ccnc4ccccc34)nn2)cc1`: in assay [1], the inhibition was less than 10%. The IC50 was 440 nM in assay [2] and 480 nM in assay [3].
For `CC(Oc1cccc2ccccc12)c1cn(-c2ccc(Cl)cc2)nn1` (configuration not stated), in that order: less than 10%, 130 nM and 780 nM.
As to `CC(Oc1cc[n+]([O-])c2ccccc12)c1cn(-c2ccc(Cl)cc2)nn1` (configuration not stated), the inhibition in assay [1] was less than 10%. For the same molecule, the figures for the concentration for half-maximal inhibition (IC50) in assay [2] and in assay [3] were 29 nM and 50 nM, respectively.
Regarding `CC(Oc1cccc2c1ccc[n+]2[O-])c1cn(-c2ccc(Cl)cc2)nn1` (configuration not stated), the inhibition in assay [1] was less than 10%. The half-maximal inhibitory concentration (IC50) in assay [2] turned out to be 44 nM; in assay [3], 59 nM.
`CC(Oc1ccc(Cl)c2ccccc12)c1cn(-c2ccc(Cl)cc2)nn1` (configuration not stated): the inhibition in assay [1] is less than 10%. Besides, the concentration for half-maximal inhibition (IC50) came out at 87 nM in assay [2] and 3900 nM in assay [3].
For the molecule `CC(Oc1ccnc2ccccc12)c1cn(-c2ccc(Cl)c(Cl)c2)nn1` (configuration not stated), the inhibition in assay [1] was less than 10%. The IC50 in assay [2] came to 20 nM; in assay [3], 700 nM.
Turning to `C[C@H](Oc1ccnc2ccccc12)c1cn(-c2ccc(C#N)c(Cl)c2)nn1`, the inhibition in assay [1] was less than 10%. The IC50 in assay [2] amounted to 600 nM; in assay [3], 2300 nM.
For the molecule `C[C@H](Oc1ccnc2ccccc12)c1cn(-c2ccc(Cl)c(Cl)c2)nn1`, the inhibition in assay [1] is less than 10%. Further, the IC50 was 130 nM in assay [2] and 880 nM in assay [3].
Regarding `CC(Oc1ccnc2ccccc12)c1cn(-c2ccc(C#N)c(Cl)c2)nn1` (configuration not stated), the inhibition in assay [1] is less than 10%. For the same molecule, the results for the IC50 in assay [2] and in assay [3] were 40 nM and 1400 nM, respectively.
Turning to `CC(Oc1ccnc2ccccc12)C(=O)Nc1ccc(Cl)cc1` (configuration not stated), the inhibition in assay [1] was less than 10%. Also, the figures for the half-maximal inhibitory concentration (IC50) in assay [2] and in assay [3] were 660 nM and 860 nM, respectively.
For `CC(Oc1ccnc2ccccc12)c1cn(-c2ccc(Cl)cc2)nn1` (configuration not stated), in that order: less than 10%, 24 nM and 230 nM.
As to `C[C@@H](Oc1cccc2ncccc12)c1cn(-c2ccc(Cl)cc2)nn1`, the inhibition in assay [1] was less than 10%. Besides, the IC50 in assay [2] amounted to 9 nM; in assay [3], 30 nM.
With `O=C(Nc1ccc(Cl)cc1)C(Oc1cccc2ccccc12)c1ccccc1` (configuration not stated), the inhibition in assay [1] was less than 10%. Also, in assay [2], the IC50 was more than 5000 nM.
With `CC(Oc1cccc2ccccc12)c1cn(-c2ccccc2Cl)nn1` (configuration not stated), the inhibition in assay [1] was less than 10%. Further, the IC50 in assay [2] was more than 5000 nM.
In the case of `C[C@@H](Oc1ccnc2ccccc12)c1cn(-c2ccc(C#N)c(Cl)c2)nn1`, the inhibition in assay [1] is less than 10%. Moreover, the IC50 in assay [2] is 31 nM; in assay [3] it was 1100 nM.
